Values joined by “and” are separate entries in the source; they are usually repeats but may differ in a detail not shown here. Equal values may be shown once.
System: U2OS
Assay: Multiplex assay against U2OS
Format: toxicity, cell-based
Conditions: human
How it was run: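 Imaging took place on a CQ1 microscope at 37°C and 5% CO2 once compound had been added to live cells stained at seeding with Hoechst33342, BioTracker Green Microtubule Cytoskeleton Dye, MitoTracker Red and Annexin V Alexa Fluor 680. CellPathfinder machine-learning gating classed cells as Hoechst high-intensity objects or normal cells, classed normal cells as having healthy, pyknosed or fragmented nuclei, and classed pyknosed cells as mitotic or apoptotic. Tubulin, mitochondrial-mass and membrane-permeability phenotypes are per cents of the healthy-nucleus cells.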

[1] = 12 h, 10 µM, compound concentration 10 uM, replicate 1
[2] = 12 h, 10 µM, compound concentration 10 uM, replicate 2
[3] = 24 h, 10 µM, compound concentration 10 uM, replicate 1
[4] = 24 h, 10 µM, compound concentration 10 uM, replicate 2
[5] = 12 h, 1 µM, compound concentration 1 uM, replicate 1
[6] = 12 h, 1 µM, compound concentration 1 uM, replicate 2
[7] = 24 h, 1 µM, compound concentration 1 uM, replicate 1
[8] = 24 h, 1 µM, compound concentration 1 uM, replicate 2
[9] = 48 h, 1 µM, compound concentration 1 uM, replicate 1
[10] = 48 h, 1 µM, compound concentration 1 uM, replicate 2
[11] = 48 h, 10 µM, compound concentration 10 uM, replicate 1
[12] = 48 h, 10 µM, compound concentration 10 uM, replicate 2

## CNCc1ccccc1-c1csc([C@@H](C)Nc2nc(C)nc3cc(OC)c(OC)cc23)c1 [BAY-293]
[1]
  Population Apoptotic (%): 63% and 46%
  Population Healthy Nuclei (%): 36% and 80%
  Population Hoechst High Intensity Objects (%): 5% and 4%
  Population Membrane Permeable-Phenotype (%): 73% and 54%
  Population Mitochondria Different-Phenotype (%): 88% and 36%
  Population Mitotic Cells (%): 36% and 53%
  Population Normal (%): 94% and 95%
  Population Tubulin-Different-Phenotype (%): 100% and 98%
[2]
  Population Apoptotic (%): 54% and 52%
  Population Fragmented Nuclei (%): 9% and 17%
  Population Healthy Nuclei (%): 72% and 52%
  Population Hoechst High Intensity Objects (%): 14% and 16%
  Population Membrane Permeable-Phenotype (%): 46% and 75%
  Population Mitochondria Different-Phenotype (%): 56% and 97%
  Population Mitotic Cells (%): 45% and 47%
  Population Normal (%): 85% and 83%
  Population Pyknosed Nuclei (%): 17% and 30%
  Population Tubulin-Different-Phenotype (%): 97%
[3]
  Population Apoptotic (%): 91%
  Population Fragmented Nuclei (%): 19% and 7%
  Population Hoechst High Intensity Objects (%): 19% and 7%
  Population Membrane Permeable-Phenotype (%): 100% and 52%
  Population Mitochondria Different-Phenotype (%): 100% and 64%
  Population Mitotic Cells (%): 8%
  Population Normal (%): 80% and 92%
  Population Pyknosed Nuclei (%): 66% and 27%
  Population Tubulin-Different-Phenotype (%): 100% and 97%
[4]
  Population Apoptotic (%): 84% and 45%
  Population Fragmented Nuclei (%): 25% and 10%
  Population Healthy Nuclei (%): 30% and 60%
  Population Hoechst High Intensity Objects (%): 10% and 8%
  Population Membrane Permeable-Phenotype (%): 91% and 43%
  Population Mitochondria Different-Phenotype (%): 95% and 72%
  Population Normal (%): 89% and 91%
  Population Pyknosed Nuclei (%): 44% and 28%
  Population Tubulin-Different-Phenotype (%): 95% and 96%

## CC1=C(C(=O)Nc2cc3cn[nH]c3cc2F)C(c2ccc(C(F)(F)F)cc2)CC(=O)N1 (stereo not given)
[5]
  Population Apoptotic (%): 46%
  Population Fragmented Nuclei (%): 9%
  Population Healthy Nuclei (%): 78%
  Population Hoechst High Intensity Objects (%): 4%
  Population Membrane Permeable-Phenotype (%): 6%
  Population Mitochondria Different-Phenotype (%): 5%
  Population Mitotic Cells (%): 53%
  Population Normal (%): 95%
  Population Pyknosed Nuclei (%): 12%
  Population Tubulin-Different-Phenotype (%): 10%
  Total Cell Count: 190
[6]
  Population Apoptotic (%): 50%
  Population Fragmented Nuclei (%): 2%
  Population Healthy Nuclei (%): 93%
  Population Hoechst High Intensity Objects (%): 10%
  Population Membrane Permeable-Phenotype (%): 4%
  Population Mitochondria Different-Phenotype (%): 9%
  Population Mitotic Cells (%): 50%
  Population Normal (%): 89%
  Population Pyknosed Nuclei (%): 4%
  Population Tubulin-Different-Phenotype (%): 14%
  Total Cell Count: 76
[1]
  Population Apoptotic (%): 40%
  Population Fragmented Nuclei (%): 7%
  Population Healthy Nuclei (%): 77%
  Population Hoechst High Intensity Objects (%): 8%
  Population Membrane Permeable-Phenotype (%): 3%
  Population Mitochondria Different-Phenotype (%): 9%
  Population Mitotic Cells (%): 60%
  Population Normal (%): 91%
  Population Pyknosed Nuclei (%): 14%
  Population Tubulin-Different-Phenotype (%): 4%
  Total Cell Count: 223
[2]
  Population Apoptotic (%): 50%
  Population Fragmented Nuclei (%): 21%
  Population Healthy Nuclei (%): 70%
  Population Hoechst High Intensity Objects (%): 9%
  Population Membrane Permeable-Phenotype (%): 5%
  Population Mitochondria Different-Phenotype (%): 12%
  Population Mitotic Cells (%): 50%
  Population Normal (%): 90%
  Population Pyknosed Nuclei (%): 7%
  Population Tubulin-Different-Phenotype (%): 25%
  Total Cell Count: 97
[7]
  Population Apoptotic (%): 56%
  Population Fragmented Nuclei (%): 8%
  Population Healthy Nuclei (%): 82%
  Population Hoechst High Intensity Objects (%): 2%
  Population Membrane Permeable-Phenotype (%): 6%
  Population Mitochondria Different-Phenotype (%): 9%
  Population Mitotic Cells (%): 43%
  Population Normal (%): 97%
  Population Pyknosed Nuclei (%): 8%
  Population Tubulin-Different-Phenotype (%): 9%
  Total Cell Count: 176
[8]
  Population Apoptotic (%): 42%
  Population Fragmented Nuclei (%): 7%
  Population Healthy Nuclei (%): 86%
  Population Hoechst High Intensity Objects (%): 4%
  Population Membrane Permeable-Phenotype (%): 10%
  Population Mitochondria Different-Phenotype (%): 13%
  Population Mitotic Cells (%): 57%
  Population Normal (%): 95%
  Population Pyknosed Nuclei (%): 6%
  Population Tubulin-Different-Phenotype (%): 16%
  Total Cell Count: 93
[3]
  Population Apoptotic (%): 66%
  Population Fragmented Nuclei (%): 6%
  Population Healthy Nuclei (%): 86%
  Population Membrane Permeable-Phenotype (%): 1%
  Population Mitochondria Different-Phenotype (%): 6%
  Population Mitotic Cells (%): 33%
  Population Pyknosed Nuclei (%): 7%
  Population Tubulin-Different-Phenotype (%): 4%
  Total Cell Count: 277
[4]
  Population Apoptotic (%): 75%
  Population Fragmented Nuclei (%): 23%
  Population Healthy Nuclei (%): 68%
  Population Hoechst High Intensity Objects (%): 6%
  Population Membrane Permeable-Phenotype (%): 4%
  Population Mitochondria Different-Phenotype (%): 14%
  Population Mitotic Cells (%): 25%
  Population Normal (%): 93%
  Population Pyknosed Nuclei (%): 8%
  Population Tubulin-Different-Phenotype (%): 29%
  Total Cell Count: 119
[9]
  Population Apoptotic (%): 34%
  Population Fragmented Nuclei (%): 7%
  Population Healthy Nuclei (%): 85%
  Population Hoechst High Intensity Objects (%): 2%
  Population Membrane Permeable-Phenotype (%): 3%
  Population Mitochondria Different-Phenotype (%): 12%
  Population Mitotic Cells (%): 65%
  Population Normal (%): 97%
  Population Pyknosed Nuclei (%): 7%
  Population Tubulin-Different-Phenotype (%): 11%
  Total Cell Count: 181
[10]
  Population Apoptotic (%): 75%
  Population Fragmented Nuclei (%): 6%
  Population Healthy Nuclei (%): 90%
  Population Hoechst High Intensity Objects (%): 4%
  Population Membrane Permeable-Phenotype (%): 6%
  Population Mitochondria Different-Phenotype (%): 18%
  Population Mitotic Cells (%): 25%
  Population Normal (%): 95%
  Population Pyknosed Nuclei (%): 2%
  Population Tubulin-Different-Phenotype (%): 12%
  Total Cell Count: 77
[11]
  Population Fragmented Nuclei (%): 7%
  Population Healthy Nuclei (%): 77%
  Population Hoechst High Intensity Objects (%): 2%
  Population Membrane Permeable-Phenotype (%): 3%
  Population Mitochondria Different-Phenotype (%): 12%
  Population Normal (%): 97%
  Population Pyknosed Nuclei (%): 15%
  Population Tubulin-Different-Phenotype (%): 3%
  Total Cell Count: 438
[12]
  Population Apoptotic (%): 50%
  Population Fragmented Nuclei (%): 15%
  Population Healthy Nuclei (%): 76%
  Population Hoechst High Intensity Objects (%): 3%
  Population Membrane Permeable-Phenotype (%): 8%
  Population Mitochondria Different-Phenotype (%): 28%
  Population Mitotic Cells (%): 50%
  Population Normal (%): 96%
  Population Pyknosed Nuclei (%): 8%
  Population Tubulin-Different-Phenotype (%): 32%
  Total Cell Count: 170

## Cc1cc(C)c(-n2ccn3nc(-c4cccnc4)cc23)cc1NC(=O)c1cc(C#N)cc(S(F)(F)(F)(F)F)c1 [BAY-826]
[5]
  Population Apoptotic (%): 68% and 80%
  Population Fragmented Nuclei (%): 11% and 8%
  Population Healthy Nuclei (%): 75% and 87%
  Population Hoechst High Intensity Objects (%): 4%
  Population Membrane Permeable-Phenotype (%): 45% and 44%
  Population Mitochondria Different-Phenotype (%): 41% and 26%
  Population Mitotic Cells (%): 31% and 20%
  Population Normal (%): 95%
  Population Pyknosed Nuclei (%): 13% and 5%
  Population Tubulin-Different-Phenotype (%): 99% and 93%
  Total Cell Count: 168 and 105
[6]
  Population Apoptotic (%): 75% and 78%
  Population Fragmented Nuclei (%): 13% and 15%
  Population Healthy Nuclei (%): 81% and 69%
  Population Hoechst High Intensity Objects (%): 11% and 12%
  Population Membrane Permeable-Phenotype (%): 36% and 35%
  Population Mitochondria Different-Phenotype (%): 27% and 79%
  Population Mitotic Cells (%): 25% and 21%
  Population Normal (%): 88% and 87%
  Population Pyknosed Nuclei (%): 15%
  Population Tubulin-Different-Phenotype (%): 68% and 100%
  Total Cell Count: 85
[7]
  Population Apoptotic (%): 50% and 85%
  Population Fragmented Nuclei (%): 9%
  Population Healthy Nuclei (%): 82% and 53%
  Population Hoechst High Intensity Objects (%): 5%
  Population Membrane Permeable-Phenotype (%): 36% and 51%
  Population Mitochondria Different-Phenotype (%): 44% and 78%
  Population Normal (%): 94%
  Population Tubulin-Different-Phenotype (%): 63%
  Total Cell Count: 134 and 155
[8]
  Population Apoptotic (%): 80% and 70%
  Population Fragmented Nuclei (%): 19% and 10%
  Population Healthy Nuclei (%): 50% and 78%
  Population Hoechst High Intensity Objects (%): 13% and 9%
  Population Membrane Permeable-Phenotype (%): 56% and 28%
  Population Mitotic Cells (%): 19% and 30%
  Population Normal (%): 87% and 90%
  Population Pyknosed Nuclei (%): 29% and 11%
  Population Tubulin-Different-Phenotype (%): 100% and 48%
  Total Cell Count: 100 and 98

From ChEMBL document CHEMBL4689842, “EUbOPEN Chemogenomics Library wave 1” (2021)
